The record followed here is article PMC7254033 (Saudi Journal of Biological Sciences, 2019).

In brackets after ≈: the same amount, converted by molar mass. Marks after values point to notes of the source that are not given here.

Experiment [1] deals with zymosan stimulated human whole blood phagocytes. In words: Oxidative burst assay. Format: cell-based. Conditions: read-out: ROS Inhibition (IC50 µg/mL). In short, it runs like this:
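Diluted human whole blood phagocytes were stimulated with zymosan and intracellular ROS measured by luminol-enhanced chemiluminescence. Test compound was given at three concentrations (1, 10 and 100), with ibuprofen as standard anti-inflammatory drug. IC50 was derived.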

In experiment [2] the test system is Candida albicans NR-29450. In words: Anti-yeast activity, CLSI M27-A3 microdilution MIC. Format: cell-based. Conditions: NR29450, 48 h, read-out: Antifungal activity Minimal Inhibitory Concentrations, C. albicans. A digest of the protocol:
(§1)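 Broth microdilution per CLSI M27-A3 in RPMI 1640 with two-fold serial dilutions over ten concentrations, alongside fluconazole reference dilutions. Strains were kept on agar slopes at 4 °C and subcultured for 48 h before each run. Inoculum was standardized at 2.50 × 10^3 cells/mL, with a blank sterility column. Plates were incubated 48 h at 37 °C. MIC was the lowest concentration with no visible turbidity. Tested in triplicate.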

A short description of experiment [3]: DPPH radical scavenging activity. Conditions: 30 mins in the dark, absorbance at 517 nm. A digest of the protocol:
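DPPH was made up at 0.02% in methanol ([…]), stored closed away from light and heat. Serial dilutions of test compound were mixed with the DPPH solution to eight final two-fold concentrations, with ascorbic acid treated identically as positive control. Mixtures stood 30 min in the dark at room temperature. Absorbance at 517 nm was read against blank. % scavenging = (Ao − As)/Ao × 100, and IC50 was deduced from it. Triplicate.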

Experiment [4] has as its system Candida krusei ATCC 6258. Briefly: Anti-yeast activity, CLSI M27-A3 microdilution MIC. Format: cell-based. Conditions: for Antifungal activity, folds less than fuconazole: strain not given, fits C. krusei of Table 3. A digest of the protocol:
as §1

Experiment [5] concerns Candida glabrata isolate. Briefly: Anti-yeast activity, CLSI M27-A3 microdilution MIC. Format: cell-based. Conditions: 48 h, 37 °C. A digest of the protocol: as §1

On to `CC(C)Cc1ccc(C(C)C(=O)O)cc1` (centres unmarked) [Ibuprofen], for which, in experiment [1], the IC50 came to 11.2 ± 1.9 µg/mL (≈ 54.3 µM).
As to `C=C(C)[C@@H]1CC[C@]2(C)CC[C@]3(C)[C@H](CC[C@@H]4[C@@]5(C)CCC(=O)C(C)(C)[C@@H]5CC[C@]43C)[C@@H]12` [Compound 10, lupenone], in experiment [2], the MIC amounted to 500 µg/mL (≈ 1180 µM). For the same compound, the “DPPH radical scavenging activity IC50” value in experiment [3] is on record as “˃1000 µg/mL”.
Consider `C=C(C)[C@@H]1CC[C@]2(C(=O)O)CC[C@]3(C)[C@H](CC[C@@H]4[C@@]5(C)CC[C@H](O)C(C)(C)[C@@H]5CC[C@]43C)[C@@H]12` [Compound 8, betulinic acid], for which, in experiment [2], the MIC is 500 µg/mL (≈ 1090 µM). In addition, the “Antifungal activity, folds less than fuconazole” value in experiment [4] came out at 5 folds. Moreover, the “DPPH radical scavenging activity IC50” value in experiment [3] was “˃1000 µg/mL”.
`O=C1O[C@H]([C@@H](O)CO)C(O)=C1O` [Vitamin C, ascorbic acid, reference compound]: the “DPPH radical scavenging activity IC50” value in experiment [3] is 3.343 ± 0.271^a µg/mL.
With `C=C(C)[C@@H]1CC[C@]2(C)CC[C@]3(C)[C@H](CC[C@@H]4[C@@]5(C)CC[C@H](O)C(C)(C)[C@@H]5CC[C@]43C)[C@@H]12` [Compound 7, lupeol], the MIC in experiment [2] turned out to be 500 µg/mL (≈ 1170 µM). Moreover, the “Antifungal activity, folds less than fuconazole” value in experiment [4] was 5 folds. In addition, the “DPPH radical scavenging activity IC50” value in experiment [3] was “˃1000 µg/mL”.
As for `CC1(C)CC[C@]2(C(=O)O)CC[C@]3(C)C(=CC[C@@H]4[C@@]5(C)CC[C@H](O)C(C)(C)[C@@H]5CC[C@]43C)[C@@H]2C1` [Compound 5, oleanolic acid], the MIC in experiment [2] amounted to 500 µg/mL (≈ 1090 µM). Also, the “DPPH radical scavenging activity IC50” value in experiment [3] is recorded as “˃1000 µg/mL”.
Turning to `OC(Cn1cncn1)(Cn1cncn1)c1ccc(F)cc1F` [Fluconazol, fluconazole, reference compound], the “Antifungal activity Minimal Inhibitory Concentrations, C. krusei” value in experiment [4] (48 h, 37 °C) is given as 50 µg/mL. The “Antifungal activity Minimal Inhibitory Concentrations, C. glabrata” value in experiment [5] was determined as 50 µg/mL.
